From ChEMBL document CHEMBL1130166, “Synthesis and pharmacological characterization of 3-[2-((3aR,9bR)-cis-6-methoxy-2,3,3a,4,5,9b-hexahydro-1H-benz[e] isoindol-2-yl)ethyl]pyrido-[3',4':4,5]thieno[3,2-d]pyrimidine-2,4 (1H,3H)-dione (A-131701): a uroselective alpha 1A adrenoceptor antagonist for the symptomatic treatment of benign …” (J Med Chem, 1997) come the findings set out here.

The structures appear in SMILES notation.

In experiment [1] the target is T1, 5-hydroxytryptamine receptor 1F (Rattus norvegicus, UniProt P30940).
T1 sequence (P30940 whole entry): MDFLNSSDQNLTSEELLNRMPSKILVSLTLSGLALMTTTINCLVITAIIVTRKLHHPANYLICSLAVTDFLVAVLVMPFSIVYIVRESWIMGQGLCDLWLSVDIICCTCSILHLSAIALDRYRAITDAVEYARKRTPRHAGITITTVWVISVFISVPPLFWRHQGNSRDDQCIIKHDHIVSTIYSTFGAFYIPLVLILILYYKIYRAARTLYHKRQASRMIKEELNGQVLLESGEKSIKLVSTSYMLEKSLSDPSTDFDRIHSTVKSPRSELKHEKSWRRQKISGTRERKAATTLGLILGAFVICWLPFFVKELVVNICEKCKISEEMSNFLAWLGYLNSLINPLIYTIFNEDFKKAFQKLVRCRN
In words: Binding affinity against 5-hydroxytryptamine 1 receptor using [3H]5-HT as radioligand.

Experiment [2] concerns the target 5-hydroxytryptamine receptor 2A (Bos taurus, UniProt Q75Z89). In words: Binding affinity against 5-hydroxytryptamine 2 receptor using [3H]ketanserin as radioligand.
Experiment [3] addresses T2, Alpha-1D adrenergic receptor (Rattus norvegicus, UniProt P23944).
T2 sequence (P23944 whole entry): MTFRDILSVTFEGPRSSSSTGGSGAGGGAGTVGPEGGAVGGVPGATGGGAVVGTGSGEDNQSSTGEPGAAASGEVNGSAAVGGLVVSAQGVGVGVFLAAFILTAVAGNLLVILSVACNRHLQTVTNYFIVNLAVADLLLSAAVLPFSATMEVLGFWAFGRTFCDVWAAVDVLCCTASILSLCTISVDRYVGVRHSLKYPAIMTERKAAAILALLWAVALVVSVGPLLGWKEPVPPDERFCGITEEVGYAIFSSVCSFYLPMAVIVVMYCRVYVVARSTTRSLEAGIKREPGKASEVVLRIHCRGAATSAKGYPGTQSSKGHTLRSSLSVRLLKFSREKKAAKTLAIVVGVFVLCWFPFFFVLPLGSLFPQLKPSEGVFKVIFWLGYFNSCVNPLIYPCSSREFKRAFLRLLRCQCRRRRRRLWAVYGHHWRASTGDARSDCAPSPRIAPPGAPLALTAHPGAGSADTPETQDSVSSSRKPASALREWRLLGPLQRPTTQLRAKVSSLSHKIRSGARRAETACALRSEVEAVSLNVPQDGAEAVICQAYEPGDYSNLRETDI
Description: In vitro antagonism against Alpha-1D adrenergic receptor using phenylephrine (PE) challenge in rat aorta. The class given is functional, tissue-based. Particulars: read-out: pA2 (converted). The gist of the method: (§1)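 Agonist concentration-response curves were run on the isolated tissue, then repeated in the presence of increasing concentrations of antagonist. pA2 was obtained by Schild analysis.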

Experiment [4] addresses T3, Alpha-1B adrenergic receptor (Rattus norvegicus, UniProt P15823).
T3 sequence (P15823 whole entry): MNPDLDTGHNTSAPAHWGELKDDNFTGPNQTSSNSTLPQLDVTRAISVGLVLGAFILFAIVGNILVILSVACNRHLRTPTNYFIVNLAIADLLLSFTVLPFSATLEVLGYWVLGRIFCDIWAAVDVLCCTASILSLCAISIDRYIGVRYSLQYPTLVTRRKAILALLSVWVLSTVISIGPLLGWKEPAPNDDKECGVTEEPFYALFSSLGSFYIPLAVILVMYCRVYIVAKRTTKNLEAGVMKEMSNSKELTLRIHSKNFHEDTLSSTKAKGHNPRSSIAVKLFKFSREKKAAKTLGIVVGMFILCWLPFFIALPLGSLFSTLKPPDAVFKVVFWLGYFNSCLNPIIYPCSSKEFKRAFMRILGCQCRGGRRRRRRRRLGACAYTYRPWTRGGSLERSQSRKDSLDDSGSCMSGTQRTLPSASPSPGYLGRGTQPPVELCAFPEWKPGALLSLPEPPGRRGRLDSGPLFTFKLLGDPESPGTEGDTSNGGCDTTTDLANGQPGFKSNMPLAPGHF
In words: In vitro antagonism against Alpha-1B adrenergic receptor using phenylephrine (PE) challenge in rat spleen. The class given is functional, tissue-based. As to conditions: read-out: pA2 (converted). In a few lines:
as §1

The target of experiment [5] is Beta-1 adrenergic receptor (Homo sapiens, UniProt P08588). In words: Binding affinity against Beta-1 adrenergic receptor using [3H]DHA as radioligand.
In experiment [6] the target is T4, Alpha-2A adrenergic receptor (Homo sapiens, UniProt P08913).
T4 sequence (P08913 whole entry): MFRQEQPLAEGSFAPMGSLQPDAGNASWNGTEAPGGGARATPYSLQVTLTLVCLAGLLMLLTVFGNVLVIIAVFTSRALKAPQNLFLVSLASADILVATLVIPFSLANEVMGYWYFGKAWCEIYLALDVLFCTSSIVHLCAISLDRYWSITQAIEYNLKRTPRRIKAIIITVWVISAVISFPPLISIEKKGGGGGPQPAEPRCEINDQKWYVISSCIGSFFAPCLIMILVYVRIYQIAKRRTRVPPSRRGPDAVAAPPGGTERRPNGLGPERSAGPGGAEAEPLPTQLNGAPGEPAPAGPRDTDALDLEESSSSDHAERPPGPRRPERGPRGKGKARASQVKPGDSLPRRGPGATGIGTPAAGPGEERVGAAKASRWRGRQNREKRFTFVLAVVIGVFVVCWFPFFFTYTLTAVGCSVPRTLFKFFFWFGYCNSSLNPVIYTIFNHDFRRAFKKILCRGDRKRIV
Description: Binding affinity against human adrenergic receptor subtype Alpha-2A adrenergic receptor using [3H]rauwolscine as radioligand.

In experiment [7] the target is T5, Alpha-1B adrenergic receptor (Homo sapiens, UniProt P35368).
T5 sequence (P35368 whole entry): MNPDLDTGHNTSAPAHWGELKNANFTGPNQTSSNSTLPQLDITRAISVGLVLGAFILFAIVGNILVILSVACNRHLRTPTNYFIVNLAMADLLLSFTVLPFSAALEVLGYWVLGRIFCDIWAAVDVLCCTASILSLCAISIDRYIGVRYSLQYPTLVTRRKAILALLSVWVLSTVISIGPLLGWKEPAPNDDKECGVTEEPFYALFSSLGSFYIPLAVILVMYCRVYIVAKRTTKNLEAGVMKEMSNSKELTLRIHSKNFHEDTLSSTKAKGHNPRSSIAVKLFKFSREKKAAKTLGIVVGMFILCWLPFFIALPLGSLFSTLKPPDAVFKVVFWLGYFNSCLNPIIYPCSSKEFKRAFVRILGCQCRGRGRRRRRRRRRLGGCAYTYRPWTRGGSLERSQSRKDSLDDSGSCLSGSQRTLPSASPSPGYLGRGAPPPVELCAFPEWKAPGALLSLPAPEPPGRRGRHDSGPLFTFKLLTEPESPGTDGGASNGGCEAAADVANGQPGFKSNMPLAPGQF
Description: Binding affinity against human adrenergic receptor subtype Alpha-1B adrenergic receptor using [3H]prazosin as radioligand.

For experiment [8], the target named is T6, Alpha-2C adrenergic receptor (Homo sapiens, UniProt P18825).
T6 sequence (P18825 whole entry): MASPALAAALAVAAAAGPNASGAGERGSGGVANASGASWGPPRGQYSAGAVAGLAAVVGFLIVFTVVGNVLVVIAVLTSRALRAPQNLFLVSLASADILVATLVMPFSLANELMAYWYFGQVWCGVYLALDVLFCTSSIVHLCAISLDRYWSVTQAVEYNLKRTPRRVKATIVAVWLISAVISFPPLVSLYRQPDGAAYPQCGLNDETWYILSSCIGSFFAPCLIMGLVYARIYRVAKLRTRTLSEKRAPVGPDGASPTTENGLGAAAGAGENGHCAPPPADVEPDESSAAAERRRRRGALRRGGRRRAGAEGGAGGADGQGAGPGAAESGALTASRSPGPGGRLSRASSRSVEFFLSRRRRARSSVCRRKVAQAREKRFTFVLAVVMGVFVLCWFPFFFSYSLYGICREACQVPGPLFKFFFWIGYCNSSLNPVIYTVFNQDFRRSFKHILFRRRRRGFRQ
Description: Binding affinity against human Alpha-2C adrenergic receptor using [3H]rauwolscine as radioligand.

The target of experiment [9] is T7, Alpha-2B adrenergic receptor (Rattus norvegicus, UniProt P19328).
T7 sequence (P19328 whole entry): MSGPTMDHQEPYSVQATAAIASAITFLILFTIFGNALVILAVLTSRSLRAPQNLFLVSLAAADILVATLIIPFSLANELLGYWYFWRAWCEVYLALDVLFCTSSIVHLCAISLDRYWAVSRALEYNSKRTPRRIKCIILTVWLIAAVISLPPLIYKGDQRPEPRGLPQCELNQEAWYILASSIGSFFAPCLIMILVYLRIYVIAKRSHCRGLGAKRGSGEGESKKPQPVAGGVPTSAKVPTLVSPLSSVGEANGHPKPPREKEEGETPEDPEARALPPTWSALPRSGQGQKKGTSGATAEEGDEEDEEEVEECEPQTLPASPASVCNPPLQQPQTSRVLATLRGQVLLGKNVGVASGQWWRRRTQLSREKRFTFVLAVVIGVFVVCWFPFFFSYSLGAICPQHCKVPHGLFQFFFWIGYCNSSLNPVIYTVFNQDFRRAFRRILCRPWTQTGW
In words: Binding affinity against rat Alpha-2B adrenergic receptor using [3H]rauwolscine as radioligand.

The target of experiment [10] is Beta-2 adrenergic receptor (Homo sapiens, UniProt P07550). In words: Binding affinity against adrenergic receptor subtype Beta-2 adrenergic receptor using [3H]DHA as radioligand.
The next experiment addresses D(1A) dopamine receptor (Mus musculus, UniProt Q61616). Description: Binding affinity against Dopamine receptor D1 using [3H]SCH-23390 as radioligand.
For a further experiment, the target named is D(2) dopamine receptor (Homo sapiens, UniProt P14416). Description: Binding affinity against Dopamine receptor D2 using [3H]spiroperidol as radioligand.
Experiment [11] has as its target T8, Alpha-1D adrenergic receptor (Homo sapiens, UniProt P25100).
T8 sequence (P25100 whole entry): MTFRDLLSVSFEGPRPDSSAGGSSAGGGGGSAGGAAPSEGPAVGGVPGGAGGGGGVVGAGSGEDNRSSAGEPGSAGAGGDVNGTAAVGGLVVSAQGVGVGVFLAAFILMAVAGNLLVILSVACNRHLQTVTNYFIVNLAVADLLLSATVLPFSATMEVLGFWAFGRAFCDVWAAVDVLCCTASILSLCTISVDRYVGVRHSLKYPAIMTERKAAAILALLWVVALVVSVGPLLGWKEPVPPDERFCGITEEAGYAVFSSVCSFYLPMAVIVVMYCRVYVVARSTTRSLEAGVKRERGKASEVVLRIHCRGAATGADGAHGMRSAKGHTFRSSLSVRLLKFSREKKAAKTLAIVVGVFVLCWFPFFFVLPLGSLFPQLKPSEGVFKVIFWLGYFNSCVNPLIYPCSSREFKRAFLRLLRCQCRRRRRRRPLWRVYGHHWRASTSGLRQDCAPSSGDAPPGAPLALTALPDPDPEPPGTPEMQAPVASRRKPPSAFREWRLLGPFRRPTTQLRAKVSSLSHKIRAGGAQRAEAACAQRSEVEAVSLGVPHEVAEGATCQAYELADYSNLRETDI
Description: Binding affinity against human adrenergic receptor subtype Alpha-1D adrenergic receptor using [3H]prazosin as radioligand.

The test system of another experiment is Rattus norvegicus. Description: Compound was tested for selectivity in a challenge spontaneously hypertensive rat (SHR) model using an ascending iv dose paradigm.

Chain of Beta-2 adrenergic receptor (P07550 whole entry): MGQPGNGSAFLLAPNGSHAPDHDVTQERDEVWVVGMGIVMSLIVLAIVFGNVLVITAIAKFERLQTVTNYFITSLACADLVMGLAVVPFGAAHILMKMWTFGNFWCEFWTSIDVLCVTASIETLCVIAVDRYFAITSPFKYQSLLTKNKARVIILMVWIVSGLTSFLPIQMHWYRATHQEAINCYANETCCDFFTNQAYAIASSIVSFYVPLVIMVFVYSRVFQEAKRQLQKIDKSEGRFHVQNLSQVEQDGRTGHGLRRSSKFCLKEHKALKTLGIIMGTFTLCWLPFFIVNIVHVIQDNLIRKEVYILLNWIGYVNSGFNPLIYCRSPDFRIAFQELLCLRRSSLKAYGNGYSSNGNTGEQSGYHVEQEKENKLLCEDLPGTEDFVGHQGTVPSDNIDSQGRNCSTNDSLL
Chain of Beta-1 adrenergic receptor (P08588 whole entry): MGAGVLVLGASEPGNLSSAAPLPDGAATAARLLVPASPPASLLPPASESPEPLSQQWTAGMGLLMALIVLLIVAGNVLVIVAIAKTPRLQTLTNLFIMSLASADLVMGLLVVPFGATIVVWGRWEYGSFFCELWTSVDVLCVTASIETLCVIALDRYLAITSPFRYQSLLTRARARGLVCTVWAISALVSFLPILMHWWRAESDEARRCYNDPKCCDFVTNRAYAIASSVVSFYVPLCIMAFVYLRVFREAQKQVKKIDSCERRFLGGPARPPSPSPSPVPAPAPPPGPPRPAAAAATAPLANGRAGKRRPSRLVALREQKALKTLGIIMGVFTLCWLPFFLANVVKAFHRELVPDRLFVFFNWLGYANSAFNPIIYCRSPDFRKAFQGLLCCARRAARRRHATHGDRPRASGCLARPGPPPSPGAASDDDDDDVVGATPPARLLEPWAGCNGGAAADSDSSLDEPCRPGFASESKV
Chain of D(2) dopamine receptor (P14416 whole entry): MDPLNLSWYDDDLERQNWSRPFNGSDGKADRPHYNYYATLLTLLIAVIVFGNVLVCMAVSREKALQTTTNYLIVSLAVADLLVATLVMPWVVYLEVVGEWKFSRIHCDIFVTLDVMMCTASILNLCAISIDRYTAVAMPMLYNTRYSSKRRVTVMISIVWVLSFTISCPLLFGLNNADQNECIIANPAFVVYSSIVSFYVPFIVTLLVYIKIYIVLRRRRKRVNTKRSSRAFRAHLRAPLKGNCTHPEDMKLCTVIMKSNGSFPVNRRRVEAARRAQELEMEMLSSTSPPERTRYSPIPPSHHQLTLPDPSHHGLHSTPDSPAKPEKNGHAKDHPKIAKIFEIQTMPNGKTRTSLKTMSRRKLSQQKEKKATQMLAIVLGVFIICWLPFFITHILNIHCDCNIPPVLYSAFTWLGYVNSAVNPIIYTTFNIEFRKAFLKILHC
Chain of 5-hydroxytryptamine receptor 2A (Q75Z89 whole entry): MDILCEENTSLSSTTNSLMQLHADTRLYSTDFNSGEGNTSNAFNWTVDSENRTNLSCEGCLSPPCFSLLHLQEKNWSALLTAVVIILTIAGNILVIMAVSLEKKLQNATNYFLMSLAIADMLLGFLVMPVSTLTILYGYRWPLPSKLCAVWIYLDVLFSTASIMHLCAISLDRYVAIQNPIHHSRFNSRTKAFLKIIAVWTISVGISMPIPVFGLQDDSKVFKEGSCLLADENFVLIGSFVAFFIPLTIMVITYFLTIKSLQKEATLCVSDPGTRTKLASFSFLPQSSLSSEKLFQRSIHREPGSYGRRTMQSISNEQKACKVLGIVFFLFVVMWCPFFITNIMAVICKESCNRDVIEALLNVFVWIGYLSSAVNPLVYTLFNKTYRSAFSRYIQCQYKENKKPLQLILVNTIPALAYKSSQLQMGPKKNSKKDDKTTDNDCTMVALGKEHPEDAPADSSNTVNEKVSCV
Chain of D(1A) dopamine receptor (Q61616 whole entry): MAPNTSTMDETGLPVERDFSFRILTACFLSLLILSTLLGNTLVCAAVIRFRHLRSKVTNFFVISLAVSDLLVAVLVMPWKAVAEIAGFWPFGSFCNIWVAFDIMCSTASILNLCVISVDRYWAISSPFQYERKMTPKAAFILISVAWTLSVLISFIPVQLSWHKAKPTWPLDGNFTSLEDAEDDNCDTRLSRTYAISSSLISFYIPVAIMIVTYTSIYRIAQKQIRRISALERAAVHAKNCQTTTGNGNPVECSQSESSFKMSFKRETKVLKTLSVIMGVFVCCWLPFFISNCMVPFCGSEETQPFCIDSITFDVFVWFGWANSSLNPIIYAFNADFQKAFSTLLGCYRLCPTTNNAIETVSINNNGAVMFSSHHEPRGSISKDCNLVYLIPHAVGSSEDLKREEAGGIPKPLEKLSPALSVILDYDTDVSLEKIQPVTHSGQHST

On to `COc1cccc2c1CC[C@H]1CN(CCn3c(=O)[nH]c4c(sc5cccnc54)c3=O)C[C@@H]21`, for which the Ki in [1] was determined as 3.38 µM; in [2] it was 83 nM; in [5] it was 10.6 µM; in experiment [6] it was 94.9 nM; in experiment [7] it was 6.95 nM; in [8], 16.6 nM. In addition, the Ki in [9] is 13.1 nM; in [10] it was 3.87 µM; at D(1A) dopamine receptor, 717 nM; on D(2) dopamine receptor, 19.7 nM; in experiment [11], 0.97 nM. Moreover, the Kb in [3] is 0.776 nM; in experiment [4], 12.9 nM. The compound further registered a pED50 in the experiment with Rattus norvegicus of 5.33.

As to `CCOc1ccccc1OCCN[C@H](C)Cc1ccc(OC)c(S(N)(=O)=O)c1` [TAMSULOSIN], the Kb in experiment [4] is 0.204 nM. The inhibition constant Ki stood at 13.4 nM in [6]; 0.61 nM in [7]; 7.9 nM in [8]; 6.8 nM in experiment [9]; 0.058 nM in experiment [11]. Further, the pED50 in the experiment with Rattus norvegicus is 7.33.

For `COc1cc2nc(N3CCN(C(=O)C4CCCO4)CC3)nc(N)c2cc1OC` (stereo not given) [TERAZOSIN], the Ki is 1500 nM in experiment [6], 7.7 nM in [9] and 0.85 nM in experiment [11]. Besides, the pED50 in the experiment on Rattus norvegicus came to 6.64.
